Screening results as filed in PubChem.
CHOP inh = inhibitors of CHOP promoter induction, primary screen, cell-based, unfolded protein response, luciferase reporter; CHO-K1 CHOP-promoter luciferase, tunicamycin-induced, 15-18 h; inhibition, % at 10 µM; 220,000 tested, 3.8% active;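 active = compounds that reduced the stress-induced luciferase reporter signal by more than about 70% of percent inhibition, limit read from the data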
MPTP block = mitochondrial permeability transition pore inhibitors, primary screen, biochemical, isolated mouse mitochondria, absorbance | Ca2+ swelling absorbance, 30 min | inhibition, % at 10 µM | 360,000 tested, 1.4% active;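 active = inhibition of 50% or more, scaled per plate between neutral and stimulator controls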
WT yeast gro inh = growth inhibition of WT strain, primary screen, mitochondrial fusion inhibitor project, WT and mutant strains, chemical genetic; mitochondrial fusion phenotypic screen; inhibition, % at 10 µM; 190,000 tested, 2.1% active; AID 1362, 2008; in the data active = inhibition above about 58%; tested in S. cerevisiae
Tb MetRS inh = T. brucei MetRS inhibitors, primary screen, biochemical, luminescence; inhibition, % at 11.9 µM; purified T. brucei MetRS, ATP depletion, Kinase-Glo luminescence; 360,000 tested, 0.4% active; methionyl-tRNA synthetase (Trypanosoma brucei brucei);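 active = inhibition above a per-plate cutoff of the control wells' mean inhibition plus 3 SD, cut at about 5.5% in these data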
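Material – parasite MetRS enzyme · Medium – HEPES-MgCl2-KCl buffer plus DTT, spermine, BSA, pyrophosphatase · Reagent – ATP, methionine and E. coli bulk tRNA substrates · Times – 15 min enzyme-compound preincubation, 2 h reaction, 10 min detection, 25 °C · Measured by – luminescence of leftover ATP · Evaluation – percent inhibition relative to median high and low control wells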
GRIN3A LBD mod = binders of NR3A ligand-binding domain, primary screen, biophysical, differential scanning fluorimetry, uHTS; AID 1259313, 2017; NR3A LBD differential scanning fluorimetry, Tm shift; 0% = protein alone, 100% = glycine-bound protein; Glutamate receptor ionotropic, NMDA 3A (GRIN3A) ligand-binding domain; Tm shift relative to glycine control, % at 25 µM; 340,000 tested, 2.5% active;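 active = melting temperature shift of at least 10% of the positive control shift, at one fixed dose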
EBV gp42 inh = Epstein-Barr virus gp42 inhibitors, primary screen, biochemical, uHTS, fluorescence polarization. 220,000 tested, 0.42% active. AID 1085, 2008. Fluorescence polarization binding assay, mP read-out. inhibition, % (tested at 21.74 µM); in the data active = inhibition above about 50%
Target sequence (Q1HVG2 whole entry, looked up): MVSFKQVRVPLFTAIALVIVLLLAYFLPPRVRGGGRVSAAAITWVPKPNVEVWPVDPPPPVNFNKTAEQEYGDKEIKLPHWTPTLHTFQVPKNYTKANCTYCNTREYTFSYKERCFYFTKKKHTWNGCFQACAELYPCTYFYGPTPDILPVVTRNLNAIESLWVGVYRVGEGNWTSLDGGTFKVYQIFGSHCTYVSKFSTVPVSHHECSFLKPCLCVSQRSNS
CHOP inh conf = retest of CHOP induction inhibitors, confirmation, cell-based. shares compounds with CHOP inh. CHO-CHOP promoter luciferase reporter, tunicamycin-induced, luminescence. inhibition, % at 10 µM. 2,100 tested, 45% active. AID 504437, 2011;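 active = mean of three repeat readings of reporter signal inhibition above a set limit, cut at about 70% in these data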
Each line names hits and unclear results; the compound was inactive in the other large screens (follow-up assays come after a bar, where shown). Compounds with a hit are over-represented: about 6.4% of the library has one in this group of screens.

O=C(Nc1nccs1)c1cc2c(s1)CCCCC2	CHOP inh 98 | CHOP inh conf 78
CSCCC1NC2(C(=O)Nc3c(C)cc(Cl)cc32)[C@@H]2C(=O)N(C3CCCC3)C(=O)[C@H]12 (stereo not given in full)	CHOP inh 104 | CHOP inh conf inactive
Cc1ccc(NC(=O)CSC2=C(C#N)C(c3ccco3)C3=C(CC(C)(C)CC3=O)N2)cc1 (stereo not given)	CHOP inh 100 | CHOP inh conf inactive
CCC1C(c2ccccc2)N(C)C(c2ccccc2)CC1(O)c1ccccc1 (stereo not given)	CHOP inh 99, WT yeast gro inh 76 | CHOP inh conf inactive
CSCCC1NC2(C(=O)Nc3c(Cl)cccc32)[C@@H]2C(=O)N(C3CCCC3)C(=O)[C@H]12 (stereo not given in full)	none
Cc1nnc(Sc2c(N)n(C)c(=O)n(C)c2=O)s1	none
Cc1nc([N+](=O)[O-])c(Br)n1Cc1ccc(Cl)c(Cl)c1	CHOP inh 105 | CHOP inh conf inactive
N#Cc1c(NC(=S)NC(=O)C2CCCC2)sc2c1CCCCC2	WT yeast gro inh 66
CC1=Nc2nc(N3CCCCC3)c(C#N)c3c4c(nc(c23)N1)N(c1ccc(C(C)C)cc1)C(=O)C4	CHOP inh 108 | CHOP inh conf 83
COc1cccc(NC(=O)c2ccc3c(c2)N(C)CCS3)c1	none (no result: CHOP inh, WT yeast gro inh, EBV gp42 inh)
Cc1oc2c(c1C(=O)N1CCC(C)CC1)C(=O)c1ccccc1C2=O	none (no result: MPTP block, Tb MetRS inh)
CCCc1cc(-c2[nH]ncc2-c2ccc3c(c2)OCCCO3)c(O)cc1O	CHOP inh 101, GRIN3A LBD mod 12 | CHOP inh conf inactive
O=C(CCN1C(=O)c2ccccc2S1(=O)=O)Nc1cccc2ccccc12	none
CCCc1cc(=O)[nH]c(Nc2ccc(N3CCCCC3)cc2)n1	CHOP inh 107 | CHOP inh conf 94
CCCCC1=CC2=CC(=O)C(C)(OC(=O)CC)C(=O)C2=CN1CCc1c[nH]c2ccccc12 (stereo not given)	none (no result: WT yeast gro inh)
CNc1ccc(Br)cc(C(=O)/C=C/c2cccc(Cl)c2Cl)c1=O	CHOP inh 101 | CHOP inh conf inactive
COc1ccc(N=c2ssnc2Cl)cc1	CHOP inh 109, GRIN3A LBD mod 22 | CHOP inh conf inactive
Cc1ccc(O)c(C(=O)CC(=O)c2cccc(F)c2)c1	CHOP inh 108 | CHOP inh conf inactive
C=C1C(=O)O[C@@H]2[C@H]1[C@@H](OC(=O)/C(C)=C/C)C/C(C)=C\C(=O)/C=C(\C)[C@@H]2O	CHOP inh 107 (no result: WT yeast gro inh) | CHOP inh conf inactive
COc1ccc(Br)cc1/C=N/NC(=O)c1ccco1	none
CCNC(=S)N/N=C/c1cccc(OCc2c(F)cccc2Cl)c1	WT yeast gro inh 69
CC1=CC2=NC(=O)/C(=C\c3ccc(-c4cccc(Cl)c4)o3)C(=N)N2O1	CHOP inh 107, GRIN3A LBD mod 22
CN(C)c1ccc(NC(=O)CN2C(=O)CC(c3ccccc3)=Nc3ccccc32)cc1	CHOP inh 91
CCCCN1C(=O)C2Cc3c([nH]c4ccccc34)CN2C1=S (stereo not given)	CHOP inh 79.5, EBV gp42 inh 51.9
CCOc1cccc(-c2c(C(=O)N/N=C(\C)c3ccccn3)nnn2-c2nonc2N)c1	GRIN3A LBD mod 31 (no result: CHOP inh, WT yeast gro inh, EBV gp42 inh)
Nn1c(Cc2ccccc2)nc2sc3c(c2c1=O)CCC3	none (no result: WT yeast gro inh)
C/C(=N\NC(=O)c1cccc([N+](=O)[O-])c1)c1ccncc1	none
Cc1cc(C)cc(CC(=O)N2CCC2(C)C(=O)NS(=O)(=O)c2ccccc2C)c1 (stereo not given)	none (no result: CHOP inh, WT yeast gro inh, GRIN3A LBD mod, EBV gp42 inh)
O=S(=O)(c1ccc(Cl)cc1)N1CCN=C1SCc1cccnc1	none
CCCCCOC(=O)C1[C@H]2C(=O)N(c3ccccc3CC)C[C@]23C=C[C@H]1O3 (stereo not given in full)	none
COc1cc(C(=O)N2CCN(c3cccc(C(F)(F)F)c3)CC2)ccc1OCC(=O)N1CCOCC1	none (no result: CHOP inh, WT yeast gro inh, EBV gp42 inh)
Cc1ccc2nc(-c3cc(-c4ccccc4)no3)cn2c1	CHOP inh 105 (no result: WT yeast gro inh) | CHOP inh conf 74
Cc1ccnc(NC(=O)Nc2cccc(F)c2)n1	none
CCCC(=O)Nc1nc2ccc(NC(=O)c3ccccc3F)cc2s1	none
C/C(=N\Nc1ncc(Cl)cc1Cl)c1ccc(C#N)cc1	none
CCCOc1ccc(/C=N/Nc2cccc([N+](=O)[O-])c2)c(O)c1	CHOP inh 74, GRIN3A LBD mod 33
N#Cc1nc(-c2ccc(OCc3ccc(Cl)cc3)cc2)oc1N1CCOCC1	none
Cn1c(=O)c2cc(NC(=O)NCc3ccccc3)ccc2n1Cc1ccc(Cl)cc1	none (no result: CHOP inh, WT yeast gro inh, GRIN3A LBD mod, EBV gp42 inh)
C[C@@H]1CC=C[C@H]2[C@H]1C(=O)N(Cc1ccccc1)[C@H]2c1ccc2ccccc2c1Br	CHOP inh 98 (no result: WT yeast gro inh) | CHOP inh conf inactive
COC(=O)CNC(=O)c1cc(-c2ccncc2)nc2c(C)c(Cl)ccc12	none
CCNC(=O)c1cccc(NC(=O)c2cc(C3CC3)nc3c2cnn3C(C)C)c1	none (no result: CHOP inh, WT yeast gro inh, EBV gp42 inh)
S=c1[nH]nc(C2CCCCC2)n1/N=C/c1ccccc1Br	none (no result: CHOP inh, WT yeast gro inh, EBV gp42 inh)
O=C(c1ccccc1)c1cc(Cl)ccc1N1C(=O)C=CC1=O	CHOP inh 106, WT yeast gro inh 85 | CHOP inh conf inactive
COc1ccc(C(=O)NC(C)c2nnc(SCC(=O)NC3=NCCS3)n2C)cc1 (stereo not given)	none (no result: CHOP inh, WT yeast gro inh, EBV gp42 inh)
COc1ccc(CCNC(=O)c2ccc(N3CCCC3=O)cc2)cc1	none
CCOC(=O)c1sc(N/N=C/c2cc(Br)c(O)c(OC)c2)nc1C	GRIN3A LBD mod 14.0 (no result: CHOP inh, WT yeast gro inh, EBV gp42 inh)
COc1c(CC=C(C)C)cc(C2CC(=O)c3c(O)cc(O)cc3O2)cc1CC=C(C)C (stereo not given)	CHOP inh 104, GRIN3A LBD mod 30 (no result: WT yeast gro inh) | CHOP inh conf 110
CCOC(=O)N1CCN(S(=O)(=O)c2ccc3c(c2)CC(C)N3C(=O)C2CC2)CC1 (stereo not given)	none (no result: CHOP inh, WT yeast gro inh, EBV gp42 inh)
Cc1cc(NC(=O)NC2(C(F)(F)F)Oc3ccc(Cl)cc3O2)no1 (stereo not given)	CHOP inh 99 | CHOP inh conf 114
CCN1C/C(=C/c2ccc(OC)c(O)c2)C(=O)/C(=C/c2ccc(OC)c(O)c2)C1	CHOP inh 100 | CHOP inh conf 97
Cc1ccc(NCc2nnc(SCC(=O)O)n2-c2ccc(C)cc2)cc1	none
COc1ccc(CCNCC(O)Cn2c3ccccc3c3ccccc32)cc1OC (stereo not given)	none
CC(=O)N1CC(C)Sc2ccc(S(=O)(=O)NCc3ccccc3Cl)cc21 (stereo not given)	none (no result: CHOP inh, WT yeast gro inh, EBV gp42 inh)
NC(=O)CC(NC(=O)Cc1cccc2ccccc12)c1ccc(NC2CCCCC2)c([N+](=O)[O-])c1 (stereo not given)	CHOP inh 105 (no result: WT yeast gro inh) | CHOP inh conf inactive
Oc1ccc(N=Nc2cccc(C(F)(F)F)c2)cc1C=Nc1ccc(N2CCOCC2)cc1	CHOP inh 104 | CHOP inh conf 73
Cc1ccc(OCC(=O)N2CCc3ccccc3C2)cc1	none (no result: CHOP inh, WT yeast gro inh, EBV gp42 inh)
